For data set [1], the species on record is Rattus norvegicus. Briefly: ED50/IC50 ratio was determined. It counts as functional.
The species entered for data set [2] is Rattus norvegicus. Description: Effect on insulin secretion from rat pancreatic islets at 10 uM concentration (n=16). The class given is functional. The method in brief:
(§1)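 Islets isolated by collagenase from fed Wistar rats (180-220 g); groups of 10 preincubated 30 min, 37 °C, in bicarbonate salt medium with 2.8 mM glucose, 0.5% dialyzed albumin, O2/CO2 95:5. Then incubated 90 min, 37 °C, with 16.7 mM glucose plus drug. Insulin measured by radioimmunoassay against rat insulin standard; expressed as % of drug-free 16.7 mM glucose control; mean ± SEM (n).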

Data set [3] is filed under the species Rattus norvegicus. Briefly: Concentration required for 50% inhibition of insulin release in rat pancreatic B-cells. The class given is functional, cell-based.
Data set [4] can be described thus: Ionization constant was determined. It counts as physicochemical. The method in brief: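 Ionization constant found by UV spectroscopy in aqueous buffers spanning pH 5 to 12; pKa calculated with the Debye-Hückel equation at the absorbance maximum of the basic form.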
The species named for data set [5] is Rattus norvegicus. Description: Effect on insulin secretion from rat pancreatic islets at 1 uM concentration (n=15). The class given is functional. The method in brief: as §1
The species entered for data set [6] is Rattus norvegicus. Briefly: Concentration required for relaxation of the 30 mM KCl-induced contraction of rat aortic rings (n=4). It counts as functional. To be noted: Aorta, read-out: ED50 (the source's name). In a few lines: (§2)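 Endothelium-denuded transverse aortic rings (3-4 mm) from fed Wistar rats (180-200 g); isometric tension by force transducer. After 60 min equilibration, contracted with 30 mM KCl; at stable tension, drug added cumulatively until maximal relaxation or up to 0.3 mM. Relaxation expressed as % of KCl contraction; ED50 (50% inhibition of KCl plateau) from dose curves; mean ± SEM (n).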

The species named for data set [7] is Rattus norvegicus. Briefly: Effect on insulin secretion from rat pancreatic islets at 50 uM concentration (n=16). It counts as functional. The method in brief:
as §1

Data set [8] is filed under the species Rattus norvegicus. Briefly: Effect on insulin secretion from rat pancreatic islets at 10 uM concentration (n=14). The class given is functional. In a few lines:
as §1

Data set [9] is filed under the species Rattus norvegicus. Description: Effect on insulin secretion from rat pancreatic islets at 1 uM concentration (n=16). The class given is functional. In a few lines: as §1
Data set [10] is filed under the species Rattus norvegicus. Briefly: Concentration required for relaxation of the 30 mM KCl-induced contraction of rat aortic rings; Precipitate. It counts as functional. The following applies: Aorta. The method in brief: as §2
For data set [11], the species on record is Rattus norvegicus. Briefly: Effect on insulin secretion from rat pancreatic islets at 10 uM concentration (n=22). The class given is functional. In a few lines: as §1
For data set [12], the species on record is Rattus norvegicus. Description: Effect on insulin secretion from rat pancreatic islets at 50 uM concentration (n=14). The class given is functional. In a few lines:
as §1

For data set [13], the species on record is Rattus norvegicus. Briefly: Effect on insulin secretion from rat pancreatic islets at 50 uM concentration (n=21). It counts as functional. In a few lines:
as §1

For data set [14], the species on record is Rattus norvegicus. Description: Effect on insulin secretion from rat pancreatic islets at 10 uM concentration (n=15). The class given is functional. In a few lines: as §1
The species entered for data set [15] is Rattus norvegicus. Description: Effect on insulin secretion from rat pancreatic islets at 10 uM concentration (n=23). The class given is functional. The method in brief: as §1
For data set [16], the species on record is Rattus norvegicus. Briefly: Effect on insulin secretion from rat pancreatic islets at 1 uM concentration (n=14). It counts as functional. The method in brief:
as §1

Data set [17] is filed under the species Rattus norvegicus. Briefly: Concentration giving 50% relaxation of the 30 mM KCl-induced contraction of rat aortic rings (n=6). To be noted: Aorta, read-out: ED50 (the source's name). The class given is functional. The method in brief:
as §2

The species entered for data set [18] is Rattus norvegicus. Briefly: Effect on insulin secretion from rat pancreatic islets at 50 uM concentration (n=12). It counts as functional. The method in brief:
as §1

The species entered for data set [19] is Rattus norvegicus. Description: Concentration giving 50% relaxation of the 30 mM KCl-induced contraction of rat aortic rings (n=7). It counts as functional. To be noted: Aorta, read-out: ED50 (the source's name). In a few lines:
as §2

The species named for data set [20] is Rattus norvegicus. Description: Effect on insulin secretion from rat pancreatic islets at 50 uM concentration (n=13). It counts as functional. The method in brief: as §1
The species entered for data set [21] is Rattus norvegicus. Briefly: Effect on insulin secretion from rat pancreatic islets at 50 uM concentration (n=15). The class given is functional. In a few lines:
as §1

Data set [22] is filed under the species Rattus norvegicus. Briefly: Concentration giving 50% relaxation of the 30 mM KCl-induced contraction of rat aortic rings (n=3). It counts as functional. The following applies: Aorta, read-out: ED50 (the source's name). In a few lines:
as §2

Data set [23] is filed under the species Rattus norvegicus. Briefly: Effect on insulin secretion from rat pancreatic islets at 50 uM concentration (n=18). It counts as functional. The method in brief: as §1

The term IC50 denotes the midpoint of a concentration-inhibition curve. Read a high IC50 as weaker potency. One may read the pKa as the negative logarithm of the acid dissociation constant. A low value points to a stronger acid or weaker base. As to `CC(C)NC1=NS(=O)(=O)c2ccccc2N1`, in the data set filed under Rattus norvegicus [1], the Ratio is reported as >79. The results for the Residual insulin release in the data set listed under Rattus norvegicus [2] and in the data set filed under Rattus norvegicus [5] were 34.9% and 73.7%, respectively. This compound also yielded a half-maximal inhibitory concentration (IC50) in the data set listed under Rattus norvegicus [3] of 3.8 µM. Moreover, the pKa in [4] amounted to 9.98. Also, the EC50 in the data set listed under Rattus norvegicus [6] is > 300 µM.

As for `CC(C)C(C)NC1=NS(=O)(=O)c2cc([N+](=O)[O-])ccc2N1` (configuration not stated), the EC50 in the data set filed under Rattus norvegicus [6] is 2.8 µM. Besides, the Residual insulin release in the data set listed under Rattus norvegicus [7] was 90.4%.

For `O=S1(=O)N=C(NC2CCC2)Nc2ccccc21`, the Residual insulin release in the data set filed under Rattus norvegicus [8] amounted to 29.8%; in the data set listed under Rattus norvegicus [9], 79.9%. For the same compound, the ED50 entry in the data set filed under Rattus norvegicus [10] was “Insoluble”.

As to `CCCNC1=NS(=O)(=O)c2cc(C(F)(F)F)ccc2N1`, the values for the Residual insulin release in the data set filed under Rattus norvegicus [11] and in the data set listed under Rattus norvegicus [12] were 77.9% and 52%, respectively. The EC50 in the data set listed under Rattus norvegicus [6] worked out at 2.9 µM.

Take `N#Cc1ccc2c(c1)S(=O)(=O)N=C(NC1CCC1)N2`: the EC50 in the data set filed under Rattus norvegicus [6] stood at 57.9 µM. Also, the Residual insulin release in the data set listed under Rattus norvegicus [13] is recorded as 54.3%; in the data set listed under Rattus norvegicus [14], 102.6%.

As for `CC(C)NC1=NS(=O)(=O)c2cc(C(=O)O)ccc2N1`, the values for the Residual insulin release in the data set listed under Rattus norvegicus [15] and in the data set listed under Rattus norvegicus [7] were 96.6% and 98.6%, respectively. Further, in the data set filed under Rattus norvegicus [6], the EC50 was > 300 µM.

`COc1ccc2c(c1)S(=O)(=O)NC(NC1CCC1)=N2`: in the data set listed under Rattus norvegicus [1], the Ratio is listed as 72. The IC50 in the data set filed under Rattus norvegicus [3] was 2.2 µM. Also, the Residual insulin release in the data set filed under Rattus norvegicus [16] was determined as 71.3%; in the data set listed under Rattus norvegicus [18], 4%; in the data set filed under Rattus norvegicus [14], 14.1%. Further, the EC50 in the data set filed under Rattus norvegicus [17] amounted to 157 µM.

As to `CCCNC1=NS(=O)(=O)c2cc([N+](=O)[O-])ccc2N1`, in the data set listed under Rattus norvegicus [19], the EC50 was determined as 15.7 µM. The compound also gave a Residual insulin release in the data set filed under Rattus norvegicus [7] of 88.9%.

Consider `CCC(C)NC1=NS(=O)(=O)c2cc(C(=O)O)ccc2N1` (configuration not stated), for which the Residual insulin release came to 93% in the data set filed under Rattus norvegicus [15] and 91.2% in the data set filed under Rattus norvegicus [7]. For the same compound, the EC50 in the data set filed under Rattus norvegicus [6] is > 300 µM.

With `CCCNC1=NS(=O)(=O)c2cc(OC)ccc2N1`, in the data set filed under Rattus norvegicus [1], the Ratio was >34. The compound also returned an IC50 in the data set filed under Rattus norvegicus [3] of 8.9 µM. Besides, the Residual insulin release in the data set filed under Rattus norvegicus [8] came out at 47.4%; in the data set filed under Rattus norvegicus [18], 6.3%; in the data set listed under Rattus norvegicus [9], 101.7%. Further, the EC50 in the data set listed under Rattus norvegicus [6] was > 300 µM.

For `CC(C)NC1=NS(=O)(=O)c2cc(S(C)(=O)=O)ccc2N1`, in the data set filed under Rattus norvegicus [6], the EC50 amounted to 127 µM. In the data set listed under Rattus norvegicus [14], the Residual insulin release is reported as 90.5%.

Take `CCCCCc1ccc2c(c1)S(=O)(=O)NC(NC1CCC1)=N2`: in the data set listed under Rattus norvegicus [6], the EC50 is > 30 µM. The Residual insulin release in the data set listed under Rattus norvegicus [14] is listed as 95.3%.

As to `O=[N+]([O-])c1ccc2c(c1)S(=O)(=O)NC(NC1CCC1)=N2`, the EC50 in the data set listed under Rattus norvegicus [6] stood at 13.8 µM. This compound showed a Residual insulin release in the data set listed under Rattus norvegicus [20] of 59.6%.

`CC(C)NC1=NS(=O)(=O)c2cc(C#N)ccc2N1`: in data set [4], the pKa came out at 8.56. Besides, the EC50 in the data set listed under Rattus norvegicus [6] was determined as 42.7 µM. Moreover, the Residual insulin release was 23.5% in the data set listed under Rattus norvegicus [13] and 82.2% in the data set filed under Rattus norvegicus [14].

For `CCCNC1=NS(=O)(=O)c2cc(C(=O)O)ccc2N1`, the results for the Residual insulin release in the data set listed under Rattus norvegicus [21] and in the data set listed under Rattus norvegicus [14] were 95.3% and 97.6%, respectively. Moreover, in the data set listed under Rattus norvegicus [6], the EC50 is > 300 µM.

On to `Cc1ccc2c(c1)S(=O)(=O)N=C(NC(C)C)N2`, for which, in the data set filed under Rattus norvegicus [1], the Ratio is listed as 100. This compound registered an IC50 in the data set filed under Rattus norvegicus [3] of 2 µM. In data set [4], the pKa was determined as 10.2. In the data set filed under Rattus norvegicus [22], the EC50 came out at 200 µM. Further, the Residual insulin release stood at 8.5% in the data set listed under Rattus norvegicus [8], 71.3% in the data set listed under Rattus norvegicus [5] and 3.5% in the data set filed under Rattus norvegicus [20].

Regarding `CC(C)NC1=NS(=O)(=O)c2cc(N)ccc2N1`, the Residual insulin release in the data set filed under Rattus norvegicus [21] is 85.8%. Besides, in data set [4], the pKa amounted to 10.5. In addition, the EC50 in the data set filed under Rattus norvegicus [6] is > 300 µM.

In the data set listed under Rattus norvegicus [23], `CCC(C)NC1=NS(=O)(=O)c2cc([N+](=O)[O-])ccc2N1` (configuration not stated) came in with a Residual insulin release of 63.3%. Also, the EC50 in the data set listed under Rattus norvegicus [6] amounted to 6.1 µM.

The values are drawn from ChEMBL document CHEMBL1139506, “Effect on K(ATP) channel activation properties and tissue selectivity of the nature of the substituent in the 7- and the 3-position of 4H-1,2,4-benzothiadiazine 1,1-dioxides” (J Med Chem, 2005).
